Experimental data taken from ChEMBL document CHEMBL4145675, “2-Phenylquinoline S. aureus NorA Efflux Pump Inhibitors: Evaluation of the Importance of Methoxy Group Introduction” (J Med Chem, 2018).

What was measured:
[1] = target: T1, Quinolone resistance protein NorA (Staphylococcus aureus) (UniProt P0A0J7); test: Inhibition of NorA in Staphylococcus aureus SA-K2378 assessed as synergistic potentiation of ciprofloxacin-induced antimicrobial activity at 0.78 ug/ml by microdilution method based Checkerboard assay
T1 sequence (whole entry): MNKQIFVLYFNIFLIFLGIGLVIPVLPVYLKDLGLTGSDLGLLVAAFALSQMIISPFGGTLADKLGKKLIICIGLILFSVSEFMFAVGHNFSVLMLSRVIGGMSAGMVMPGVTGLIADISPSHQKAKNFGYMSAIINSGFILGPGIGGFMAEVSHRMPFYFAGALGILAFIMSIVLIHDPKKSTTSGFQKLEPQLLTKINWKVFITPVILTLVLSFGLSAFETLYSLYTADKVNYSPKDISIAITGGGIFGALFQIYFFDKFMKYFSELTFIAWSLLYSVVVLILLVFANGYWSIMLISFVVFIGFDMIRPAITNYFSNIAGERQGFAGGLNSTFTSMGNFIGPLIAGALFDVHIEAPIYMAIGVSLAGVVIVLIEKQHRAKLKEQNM

[2] = target: T2, Multidrug export protein MepA (Staphylococcus aureus (strain NCTC 8325)) (UniProt Q2G140); test: Inhibition of MepA in Staphylococcus aureus SA-K2886 assessed as synergistic potentiation of EtBr-induced antimicrobial activity by measuring […] at 1.56 ug/ml by microdilution method based Checkerboard assay (reference value: 25 ug/ml)
T2 sequence (whole entry): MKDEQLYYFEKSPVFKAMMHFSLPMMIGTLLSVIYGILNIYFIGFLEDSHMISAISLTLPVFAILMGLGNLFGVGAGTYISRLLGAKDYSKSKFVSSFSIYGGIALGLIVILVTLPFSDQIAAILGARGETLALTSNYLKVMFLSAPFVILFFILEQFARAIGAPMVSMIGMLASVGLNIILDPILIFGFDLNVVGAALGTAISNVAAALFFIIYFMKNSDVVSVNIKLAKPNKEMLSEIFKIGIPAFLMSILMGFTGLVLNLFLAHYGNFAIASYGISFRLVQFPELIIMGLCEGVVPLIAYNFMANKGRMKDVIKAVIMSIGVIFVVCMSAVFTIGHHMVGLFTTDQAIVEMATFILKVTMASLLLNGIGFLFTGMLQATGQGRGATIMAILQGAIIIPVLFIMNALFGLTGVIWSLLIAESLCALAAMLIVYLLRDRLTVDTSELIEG
How it was run: (§1)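 Checkerboard combination of EtBr with compound, using broth microdilution MICs. SA-K2886 (norA-deleted, pALC2073-mepA) and SA-K2885 (norA-deleted, empty pALC2073) were run with 0.05 µg/mL tetracycline in all experiments to induce the xyl/tetO promoter.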

[3] = target: T2, Multidrug export protein MepA (Staphylococcus aureus (strain NCTC 8325)); test: Inhibition of MepA in Staphylococcus aureus SA-K2886 assessed as synergistic potentiation of EtBr-induced antimicrobial activity by measuring […] at 3.13 ug/ml by microdilution method based Checkerboard assay (reference value: 25 ug/ml); how it was run: as §1

SMILES | fold change (FC) [1] | MIC [2] [µg/mL] | MIC [3] [µg/mL]
CCCOc1ccc(-c2cc(OCCN3CCCCC3)c3cc(OC)ccc3n2)cc1 | 8 | < 1.56 | –
CCCOc1ccc(-c2cc(OCCN3CCc4cc(OC)c(OC)cc4C3)c3cc(OC)c(OC)cc3n2)cc1 | – | – | < 1.56
